This is an account of results in ChEMBL document CHEMBL3297695, “Sesquiterpenoids from Pittocaulon filare” (2014).

Experiment [1] concerns Mus musculus. Description: Antiinflammatory activity against CD1 mouse ear edema model assessed as reduction of TPA-induced ear edema measured per ear administered topically 10 mins prior to TPA challenge measured after 4 hrs. The experiment is classed as functional. Put shortly:
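Male CD-1 mice (25−30 g), housed at 27 ± 1 °C on a 12/12 h light−dark cycle with food and water ad libitum. Compounds were applied topically to the ear in acetone−CH2Cl2 (1:1). Edema was induced by TPA and quantified as the weight of ear biopsies taken 4 h after sample application. The ID50 is expressed in μmol/ear. Data are mean ± SEM.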

Experiment [2] has as its system Mus musculus. The experiment in a line: Antiinflammatory activity against TPA-induced CD1 mouse ear edema model assessed as neutrophil infiltration by measuring myeloperoxidase content at 1 umol/ear administered topically 10 mins prior to TPA challenge measured after 4 hrs relative to control. It is filed as functional. Put shortly:
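Male CD-1 mice (25−30 g), ear edema induced by TPA. Compounds were applied topically at 1 μmol/ear in acetone−CH2Cl2 (1:1). MPO activity, used as a marker of neutrophils, was measured in ear biopsies taken 4 h after application by an adapted Bradley/Suzuki method. Results are given as % MPO content, mean ± SEM, analysed by ANOVA with Dunnett test against control.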

For the compound `C=C1[C@H]2[C@@H](/C(=C/C)C(=O)[C@H]2OC(=O)[C@@H](C)CC)[C@H]([C@@]2(C)CO2)[C@@H](OC(=O)[C@@H](C)CC)[C@H]1OC(=O)/C=C(\C)CC`, in the experiment with Mus musculus [1], the Activity entry is “Dose-dependent effect” and the ID50 worked out at 0.55 µmol. Moreover, the Activity in the experiment on Mus musculus [2] worked out at 11.07%.
On to `C=C1[C@@H]2CC(=O)[C@H]([C@@H](C)OC(C)=O)[C@H]2[C@H](C(C)C)[C@@H](OC(=O)[C@@H](C)CC)[C@H]1OC(=O)/C=C(\C)CC`, for which the figures for the Activity result with Mus musculus [1] and in the experiment with Mus musculus [2] were “Dose-dependent effect” and 12.67%, respectively. Further, in the experiment on Mus musculus [1], the ID50 worked out at 0.17 µmol.
The matching figures for `C=C1[C@H]2[C@@H]([C@@H]([C@@H](C)OC(C)=O)C(=O)[C@H]2OC(=O)[C@@H](C)CC)[C@H]([C@@]2(C)CO2)[C@@H](OC(=O)[C@@H](C)CC)[C@H]1OC(=O)/C=C(\C)CC`: “Dose-dependent effect”, 19.05% and 0.18 µmol.
On to `COc1ccc2c(c1)c(CC(=O)O)c(C)n2C(=O)c1ccc(Cl)cc1` [INDOMETHACIN], for which, in the experiment with Mus musculus [1], the ID50 worked out at 0.24 µmol. Besides, the Activity in the experiment on Mus musculus [2] stood at 8.83%.
